According to ChEMBL document CHEMBL1121789, “Some analogues of luteinizing hormone-releasing hormone with substituents in position 10” (1981):
Square brackets hold non-standard residues; d marks the D form. Peptide text beside a SMILES is read from it. * marks the point of attachment. pGlu = O=C1CC[C@@H](C(=O)O)N1; X1 = O=C(NN*)C(F)(F)F; X5 = N/C(S)=N\N*; X2 = CC(=O)NN*; X3 = CN(N)*; X4 = O=CNN*

Experiments:
[1] = species on record: Rattus norvegicus; experiment: In vitro FSH-release potency of compound was measured in rat hemipituitaries by taking LH-RH as standard; type: functional
Procedure, shortened: (§1)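 Rat hemipituitaries incubated in vitro with each analogue, usually at two dose levels in a 2 × 2 (four-point) design against an LH-RH standard. Media sampled 6 h later and assayed for LH and FSH by radioimmunoassay. Potency expressed relative to the standard, with 95% confidence limits.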

[2] = species on record: Rattus norvegicus; experiment: In vitro LH-release potency of compound was measured in rat hemipituitaries by taking LH-RH as standard; type: functional; procedure, shortened: as §1

Compound	Potency [1]	Potency [2]
CC(C)C[C@H](NC(=O)CNC(=O)[C@H](Cc1ccc(O)cc1)NC(=O)[C@H](CO)NC(=O)[C@H](Cc1c[nH]c2ccccc12)NC(=O)[C@H](Cc1c[nH]cn1)NC(=O)[C@@H]1CCC(=O)N1)C(=O)N[C@@H](CCCN=C(N)N)C(=O)N1CCC[C@H]1C(=O)NNC(=O)C(F)(F)F ([pGlu]HWSYGLRP-X1)	0.9	1
CC(=O)NNC(=O)[C@@H]1CCCN1C(=O)[C@H](CCCN=C(N)N)NC(=O)[C@H](CC(C)C)NC(=O)CNC(=O)[C@H](Cc1ccc(O)cc1)NC(=O)[C@H](CO)NC(=O)[C@H](Cc1c[nH]c2ccccc12)NC(=O)[C@H](Cc1c[nH]cn1)NC(=O)[C@@H]1CCC(=O)N1 ([pGlu]HWSYGLRP-X2)	0.6	1.2
CC(C)C[C@H](NC(=O)CNC(=O)[C@H](Cc1ccc(O)cc1)NC(=O)[C@H](CO)NC(=O)[C@H](Cc1c[nH]c2ccccc12)NC(=O)[C@H](Cc1c[nH]cn1)NC(=O)[C@@H]1CCC(=O)N1)C(=O)N[C@@H](CCCN=C(N)N)C(=O)N1CCC[C@H]1C(=O)N(C)N ([pGlu]HWSYGLRP-X3)	11	17
CC(C)C[C@H](NC(=O)CNC(=O)[C@H](Cc1ccc(O)cc1)NC(=O)[C@H](CO)NC(=O)[C@H](Cc1c[nH]c2ccccc12)NC(=O)[C@H](Cc1c[nH]cn1)NC(=O)[C@@H]1CCC(=O)N1)C(=O)N[C@@H](CCCN=C(N)N)C(=O)N1CCC[C@H]1C(=O)NNC=O ([pGlu]HWSYGLRP-X4)	10	15.3
CC(C)C[C@H](NC(=O)CNC(=O)[C@H](Cc1ccc(O)cc1)NC(=O)[C@H](CO)NC(=O)[C@H](Cc1c[nH]c2ccccc12)NC(=O)[C@H](Cc1c[nH]cn1)NC(=O)[C@@H]1CCC(=O)N1)C(=O)N[C@@H](CCCN=C(N)N)C(=O)N1CCC[C@H]1C(=O)N/N=C(\N)S ([pGlu]HWSYGLRP-X5)	4.6	6.5
CC(C)C[C@H](NC(=O)CNC(=O)[C@H](Cc1ccc(O)cc1)NC(=O)[C@H](CO)NC(=O)[C@H](Cc1c[nH]c2ccccc12)NC(=O)[C@H](Cc1cnc[nH]1)NC(=O)[C@@H]1CCC(=O)N1)C(=O)N[C@@H](CCCNC(=N)N)C(=O)N1CCC[C@H]1C(=O)NCC(N)=O [GONADORELIN]	100	100
